Results from PMC10582670 (Clinical and Translational Science, 2023).
Where “and” joins values, the source holds several entries; their conditions need not be identical. Equal entries are not always repeated.

Tested on: healthy volunteers
Test: Safety and tolerability
Format: in vivo, human
Method in brief: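 Healthy volunteers aged 18–55 y, BMI 18–30 kg/m², randomised double-blind 8:2 to once-daily oral drug or placebo for up to 14 days, with follow-up visits on days 21 and 42. Treatment-emergent AEs coded with MedDRA 23.1 and graded with the WHO toxicity scale, alongside ECGs, laboratory tests and vital signs. The safety population was all subjects receiving at least one dose.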

O=C(c1nc2n(n1)[C@H](c1ccccc1)C[C@@H]2F)C1CC1 [GDC‐8264]
No. of TEAEs (MAD 50 mg q.d., n = 5): 10 | No. of deaths (MAD 50 mg q.d., n = 5): 0 no. of subjects (%) | No. of subjects with at least one Related TEAE (MAD 50 mg q.d., n = 5): 3 (60.0) no. of subjects (%) | No. of subjects with at least one Serious TEAE (MAD 50 mg q.d., n = 5): 0 no. of subjects (%) | No. of subjects with at least one TEAE (MAD 50 mg q.d., n = 5): 3 (60.0) no. of subjects (%) | No. of subjects withdrawn from study due to a TEAE (MAD 50 mg q.d., n = 5): 0 no. of subjects (%) | TEAE Abdominal pain (MAD 50 mg q.d., n = 5): 0 no. of subjects (%) | TEAE Back pain (MAD 50 mg q.d., n = 5): 0 no. of subjects (%) | TEAE Catheter site pain (MAD 50 mg q.d., n = 5): 0 no. of subjects (%) | TEAE Dermatitis contact (MAD 50 mg q.d., n = 5): 0 no. of subjects (%) | TEAE Diarrhea (MAD 50 mg q.d., n = 5): 1 (20.0) no. of subjects (%) | TEAE Dizziness (MAD 50 mg q.d., n = 5): 0 no. of subjects (%) | TEAE Dyspepsia (MAD 50 mg q.d., n = 5): 1 (20.0) no. of subjects (%) | TEAE Gastrointestinal sounds abnormal (MAD 50 mg q.d., n = 5): 0 no. of subjects (%) | TEAE Gingivitis (MAD 50 mg q.d., n = 5): 0 no. of subjects (%) | TEAE Headache (MAD 50 mg q.d., n = 5): 0 no. of subjects (%) | TEAE Medical device site dermatitis (MAD 50 mg q.d., n = 5): 0 no. of subjects (%) | TEAE Myalgia (MAD 50 mg q.d., n = 5): 0 no. of subjects (%) | TEAE Nausea (MAD 50 mg q.d., n = 5): 0 no. of subjects (%) | TEAE Presyncope (MAD 50 mg q.d., n = 5): 0 no. of subjects (%) | TEAE Somnolence (MAD 50 mg q.d., n = 5): 0 no. of subjects (%) | No. of TEAEs (MAD 100 mg q.d., n = 7): 32 | No. of deaths (MAD 100 mg q.d., n = 7): 0 no. of subjects (%) | No. of subjects with at least one Related TEAE (MAD 100 mg q.d., n = 7): 5 (71.4) no. of subjects (%) | No. of subjects with at least one Serious TEAE (MAD 100 mg q.d., n = 7): 0 no. of subjects (%) | No. of subjects with at least one TEAE (MAD 100 mg q.d., n = 7): 7 (100) no. of subjects (%) | No. of subjects withdrawn from study due to a TEAE (MAD 100 mg q.d., n = 7): 0 no. of subjects (%) | TEAE Abdominal pain (MAD 100 mg q.d., n = 7): 2 (28.6) no. of subjects (%) | TEAE Back pain (MAD 100 mg q.d., n = 7): 0 no. of subjects (%) | TEAE Catheter site pain (MAD 100 mg q.d., n = 7): 2 (28.6) no. of subjects (%) | TEAE Dermatitis contact (MAD 100 mg q.d., n = 7): 1 (14.3) no. of subjects (%) | TEAE Diarrhea (MAD 100 mg q.d., n = 7): 2 (28.6) no. of subjects (%) | TEAE Dizziness (MAD 100 mg q.d., n = 7): 2 (28.6) no. of subjects (%) | TEAE Dyspepsia (MAD 100 mg q.d., n = 7): 0 no. of subjects (%) | TEAE Gastrointestinal sounds abnormal (MAD 100 mg q.d., n = 7): 1 (14.3) no. of subjects (%) | TEAE Gingivitis (MAD 100 mg q.d., n = 7): 2 (28.6) no. of subjects (%) | TEAE Headache (MAD 100 mg q.d., n = 7): 2 (28.6) no. of subjects (%) | TEAE Medical device site dermatitis (MAD 100 mg q.d., n = 7): 0 no. of subjects (%) | TEAE Myalgia (MAD 100 mg q.d., n = 7): 0 no. of subjects (%) | TEAE Nausea (MAD 100 mg q.d., n = 7): 1 (14.3) no. of subjects (%) | TEAE Presyncope (MAD 100 mg q.d., n = 7): 1 (14.3) no. of subjects (%) | TEAE Somnolence (MAD 100 mg q.d., n = 7): 3 (42.9) no. of subjects (%) | No. of TEAEs (MAD All GDC-8264, n = 12): 42 | No. of deaths (MAD All GDC-8264, n = 12): 0 no. of subjects (%) | No. of subjects with at least one Related TEAE (MAD All GDC-8264, n = 12): 8 (66.7) no. of subjects (%) | No. of subjects with at least one Serious TEAE (MAD All GDC-8264, n = 12): 0 no. of subjects (%) | No. of subjects with at least one TEAE (MAD All GDC-8264, n = 12): 10 no. of subjects (%) and 10 (83.3) no. of subjects (%) | No. of subjects withdrawn from study due to a TEAE (MAD All GDC-8264, n = 12): 0 no. of subjects (%) | TEAE Abdominal pain (MAD All GDC-8264, n = 12): 2 (16.7) no. of subjects (%) | TEAE Back pain (MAD All GDC-8264, n = 12): 0 no. of subjects (%) | TEAE Catheter site pain (MAD All GDC-8264, n = 12): 2 (16.7) no. of subjects (%) | TEAE Dermatitis contact (MAD All GDC-8264, n = 12): 1 (8.3) no. of subjects (%) | TEAE Diarrhea (MAD All GDC-8264, n = 12): 3 (25.0) no. of subjects (%) | TEAE Dizziness (MAD All GDC-8264, n = 12): 2 (16.7) no. of subjects (%) | TEAE Dyspepsia (MAD All GDC-8264, n = 12): 1 (8.3) no. of subjects (%) | TEAE Gastrointestinal sounds abnormal (MAD All GDC-8264, n = 12): 1 (8.3) no. of subjects (%) | TEAE Gingivitis (MAD All GDC-8264, n = 12): 2 (16.7) no. of subjects (%) | TEAE Headache (MAD All GDC-8264, n = 12): 2 (16.7) no. of subjects (%) | TEAE Medical device site dermatitis (MAD All GDC-8264, n = 12): 0 no. of subjects (%) | TEAE Myalgia (MAD All GDC-8264, n = 12): 0 no. of subjects (%) | TEAE Nausea (MAD All GDC-8264, n = 12): 1 (8.3) no. of subjects (%) | TEAE Presyncope (MAD All GDC-8264, n = 12): 1 (8.3) no. of subjects (%) | TEAE Somnolence (MAD All GDC-8264, n = 12): 3 (25.0) no. of subjects (%) | No. of TEAEs (SAD (fasted) 5 mg, n = 6): 6 | No. of deaths (SAD (fasted) 5 mg, n = 6): 0 no. of subjects (%) | No. of subjects with at least one Related TEAE (SAD (fasted) 5 mg, n = 6): 0 no. of subjects (%) | No. of subjects with at least one Serious TEAE (SAD (fasted) 5 mg, n = 6): 0 no. of subjects (%) | No. of subjects with at least one TEAE (SAD (fasted) 5 mg, n = 6): 5 (83.3) no. of subjects (%) | No. of subjects withdrawn from study due to a TEAE (SAD (fasted) 5 mg, n = 6): 0 no. of subjects (%) | TEAE Abdominal pain (SAD (fasted) 5 mg, n = 6): 1 (16.7) no. of subjects (%) | TEAE Back pain (SAD (fasted) 5 mg, n = 6): 0 no. of subjects (%) | TEAE Catheter site pain (SAD (fasted) 5 mg, n = 6): 1 (16.7) no. of subjects (%) | TEAE Dermatitis contact (SAD (fasted) 5 mg, n = 6): 1 (16.7) no. of subjects (%) | TEAE Diarrhea (SAD (fasted) 5 mg, n = 6): 0 no. of subjects (%) | TEAE Dizziness (SAD (fasted) 5 mg, n = 6): 0 no. of subjects (%) | TEAE Dyspepsia (SAD (fasted) 5 mg, n = 6): 1 (16.7) no. of subjects (%) | TEAE Gastrointestinal sounds abnormal (SAD (fasted) 5 mg, n = 6): 0 no. of subjects (%) | TEAE Gingivitis (SAD (fasted) 5 mg, n = 6): 0 no. of subjects (%) | TEAE Headache (SAD (fasted) 5 mg, n = 6): 1 (16.7) no. of subjects (%) | TEAE Medical device site dermatitis (SAD (fasted) 5 mg, n = 6): 0 no. of subjects (%) | TEAE Myalgia (SAD (fasted) 5 mg, n = 6): 0 no. of subjects (%) | TEAE Nausea (SAD (fasted) 5 mg, n = 6): 0 no. of subjects (%) | TEAE Presyncope (SAD (fasted) 5 mg, n = 6): 0 no. of subjects (%) | TEAE Somnolence (SAD (fasted) 5 mg, n = 6): 0 no. of subjects (%) | No. of TEAEs (SAD (fasted) 25 mg, n = 6): 6 | No. of deaths (SAD (fasted) 25 mg, n = 6): 0 no. of subjects (%) | No. of subjects with at least one Related TEAE (SAD (fasted) 25 mg, n = 6): 0 no. of subjects (%) | No. of subjects with at least one Serious TEAE (SAD (fasted) 25 mg, n = 6): 0 no. of subjects (%) | No. of subjects with at least one TEAE (SAD (fasted) 25 mg, n = 6): 4 (66.7) no. of subjects (%) | No. of subjects withdrawn from study due to a TEAE (SAD (fasted) 25 mg, n = 6): 0 no. of subjects (%) | TEAE Abdominal pain (SAD (fasted) 25 mg, n = 6): 1 (16.7) no. of subjects (%) | TEAE Back pain (SAD (fasted) 25 mg, n = 6): 0 no. of subjects (%) | TEAE Catheter site pain (SAD (fasted) 25 mg, n = 6): 0 no. of subjects (%) | TEAE Dermatitis contact (SAD (fasted) 25 mg, n = 6): 0 no. of subjects (%) | TEAE Diarrhea (SAD (fasted) 25 mg, n = 6): 0 no. of subjects (%) | TEAE Dizziness (SAD (fasted) 25 mg, n = 6): 0 no. of subjects (%) | TEAE Dyspepsia (SAD (fasted) 25 mg, n = 6): 0 no. of subjects (%) | TEAE Gastrointestinal sounds abnormal (SAD (fasted) 25 mg, n = 6): 0 no. of subjects (%) | TEAE Gingivitis (SAD (fasted) 25 mg, n = 6): 0 no. of subjects (%) | TEAE Headache (SAD (fasted) 25 mg, n = 6): 2 (33.3) no. of subjects (%) | TEAE Medical device site dermatitis (SAD (fasted) 25 mg, n = 6): 0 no. of subjects (%) | TEAE Myalgia (SAD (fasted) 25 mg, n = 6): 0 no. of subjects (%) | TEAE Nausea (SAD (fasted) 25 mg, n = 6): 0 no. of subjects (%) | TEAE Presyncope (SAD (fasted) 25 mg, n = 6): 1 (16.7) no. of subjects (%) | TEAE Somnolence (SAD (fasted) 25 mg, n = 6): 0 no. of subjects (%)
